Values after ≈ are worked out from the molar mass of the structure shown. Values joined by “and” are separate entries in the source; they are usually repeats but may differ in a detail not shown here. Equal values may be shown once.
What was measured:
[1] = tested on: human blood suspension; assay: Hemolytic assay, spectrophotometric, free hemoglobin at 540 nm; format: cell-based
[2] = tested on: L929 cell line; assay: Cell toxicity assay; format: cell-based
[3] = Biochemical analysis of serum AST and ALT; format: in vivo, BALB/c mice; conditions: for level of AST: serum, after treatment, P = 0.072
Method in brief: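 Female BALB/c mice (about 20 g, 6–7 weeks), 5 per group, were infected subcutaneously at the tail base with L. major promastigotes and then given topical ointment treatments. After 28 days, serum was drawn and AST and ALT were measured with a commercial kit. The manufacturer's normal ranges were ALT 75–90 IU/l and AST 125–155 IU/l.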

[4] = tested on: L. major promastigotes; assay: In vitro anti-promastigote activity, viability by eosin 0.1% vital stain; format: cell-based; conditions: Leishmania major, 48 h
Method in brief: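 L. major promastigotes (strain MRHO/IR/75/ER) were kept in RPMI 1640 (pH 7.4) with 20% FBS, 25 mM HEPES and penicillin/streptomycin at 24 °C, passaged every 3 days. Log-phase cells (100 µl at 1 × 10^6/ml) received 100 µl of test compound solution; PBS was the negative control. Plates were held at 26 °C.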

[5] = tested on: L. major; assay: In vivo anti-leishmanial effects, lesion size after topical ointment treatment; parameters: species or system BALB/c mice; conditions: group receiving amphotericin B
Method in brief: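 Female BALB/c mice (about 20 g, 6–7 weeks), 5 per group, were injected subcutaneously at the tail base with 1.5 × 10^6 stationary-phase L. major promastigotes. Nodules and ulcers formed by day 21, and lesion amastigotes were confirmed by microscopy at 1000×. Topical ointments were given over 28 days, with vehicle ointment or PBS as controls. Lesion diameter was measured weekly with a dial micrometer before and after treatment.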

[6] = 12 h, composition as in the label, concentration of controls not given
[7] = 24 h, composition as in the label, concentration of controls not given
[8] = 48 h, composition as in the label, concentration of controls not given
[9] = 6 h, composition as in the label, concentration of controls not given

## Triton X100
[1]; [6]
  Hemolytic activity (%) ± SD: 90.1 ± 4.5%
[1]; [7]
  Hemolytic activity (%) ± SD: 99.4 ± 0.5%
[1]; [8]
  Hemolytic activity (%) ± SD: 100 ± 0.0%
[2]; [9]
  Cytotoxic activity (%) ± SD: 0.14±-0.002%
[2]; [6]
  Cytotoxic activity (%) ± SD: 0.11 ± 0.02%
[2]; [7]
  Cytotoxic activity (%) ± SD: 0.11 ± 0.006%

## CNC[C@H](O)[C@@H](O)[C@H](O)[C@H](O)CO.[O]=[Sb](=[O])[OH] [Glucantime]
[3]
  level of AST: higher compared to the other treatment groups
[1]; [6]
  Hemolytic activity (%) ± SD: 15.6 ± 0.5%
[1]; [7]
  Hemolytic activity (%) ± SD: 18.6 ± 0.6%
[1]; [8]
  Hemolytic activity (%) ± SD: 20.3 ± 0.8%
[2]; [9]
  Cytotoxic activity (%) ± SD: 0.43 ± 0.002%
[2]; [6]
  Cytotoxic activity (%) ± SD: 0.38 ± 0.01%
[2]; [7]
  Cytotoxic activity (%) ± SD: 0.35 ± 0.02%

## C[C@@H]1[C@H](O)[C@@H](C)/C=C/C=C/C=C/C=C/C=C/C=C/C=C/[C@H](O[C@@H]2O[C@H](C)[C@@H](O)[C@H](N)[C@@H]2O)C[C@@H]2O[C@](O)(C[C@@H](O)C[C@@H](O)[C@H](O)CC[C@@H](O)C[C@@H](O)CC(=O)O[C@H]1C)C[C@H](O)[C@H]2C(=O)O [Amphotericin B]
[4]
  IC50: 256 µg/mL (≈ 277 µM)
[5]; after 28 days of treatment
  wound size after 28 days: 1.59 mm
[5]; before treatment
  wound size before treatment: 15.71 mm
[3]; blood samples after 28 days, in words
  toxicity judged by AST and ALT: highest drug toxicity
[3]
  level of AST: higher compared to the other treatment groups
[1]; 12 h, amphotericin B 500 µg/ml
  Hemolytic activity (%) ± SD: 13.9% and 13.9 ± 0.4%
[1]; 24 h, amphotericin B 500 µg/ml
  Hemolytic activity (%) ± SD: 17.9% and 17.9 ± 0.9%
[1]; 48 h, amphotericin B 500 µg/ml
  Hemolytic activity (%) ± SD: 18.4% and 18.4 ± 0.9%
[2]; 6 h, amphotericin B 500 µg/ml
  Cytotoxic activity (%) ± SD: 0.43 ± 0.03%
[2]; 12 h, amphotericin B 500 µg/ml
  Cytotoxic activity (%) ± SD: 0.41 ± 0.07%
[2]; 24 h, amphotericin B 500 µg/ml
  Cytotoxic activity (%) ± SD: 0.41 ± 0.04%
[2]; in words, chitosan at 10, 50, and 100 mg/ml
  toxicity in the MTT assay: significantly lower than those of cisplatin

Reference: paper PMC12040810 (AMB Express, 2025)
